Results on twelve compounds are retold here after ChEMBL document CHEMBL1122309 (J Med Chem, 1983).

For series [1], the target named is T1, Cholesterol side-chain cleavage enzyme, mitochondrial (Bos taurus, UniProt P00189).
T1 sequence (P00189 whole entry): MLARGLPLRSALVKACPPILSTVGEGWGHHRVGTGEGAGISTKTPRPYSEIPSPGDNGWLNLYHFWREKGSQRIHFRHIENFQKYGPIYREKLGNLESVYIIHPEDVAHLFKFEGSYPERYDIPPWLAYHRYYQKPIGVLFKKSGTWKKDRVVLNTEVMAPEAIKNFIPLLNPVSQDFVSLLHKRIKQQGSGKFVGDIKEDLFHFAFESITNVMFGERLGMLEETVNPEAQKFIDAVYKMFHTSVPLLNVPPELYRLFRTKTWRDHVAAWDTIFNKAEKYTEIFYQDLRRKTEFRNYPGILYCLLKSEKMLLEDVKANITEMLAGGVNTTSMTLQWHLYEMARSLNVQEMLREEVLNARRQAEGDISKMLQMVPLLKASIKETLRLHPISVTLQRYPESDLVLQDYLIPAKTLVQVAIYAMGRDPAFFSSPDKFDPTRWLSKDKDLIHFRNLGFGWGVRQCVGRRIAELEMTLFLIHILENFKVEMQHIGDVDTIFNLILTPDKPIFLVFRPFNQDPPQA
The series is described as follows: (§1) Inhibition of bovine cholesterol side-chain cleavage desmolase, cytochrome P450 11A1. Also noted: concentration or dose not given beside the values. The conditions noted are these: cattle. Put shortly:
(§2)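 Enzyme source was the mitochondrial fraction of bovine adrenal cortex, stored at -70 °C. Substrate [14C]cholesterol; [14C]isocaproic acid released was measured. Inhibitors were added in 10 μL ethanol (ethanol alone in controls) to a 1.0 mL assay and preincubated 5 min at 30 °C. The reaction was started with 1 mg mitochondrial protein and sampled at 2, 4 and 6 min. Result given as % of control rate; apparent Ki from Lineweaver-Burk plots.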

In series [2] the target is T2, Aromatase (Homo sapiens, UniProt P11511).
T2 sequence (P11511 whole entry): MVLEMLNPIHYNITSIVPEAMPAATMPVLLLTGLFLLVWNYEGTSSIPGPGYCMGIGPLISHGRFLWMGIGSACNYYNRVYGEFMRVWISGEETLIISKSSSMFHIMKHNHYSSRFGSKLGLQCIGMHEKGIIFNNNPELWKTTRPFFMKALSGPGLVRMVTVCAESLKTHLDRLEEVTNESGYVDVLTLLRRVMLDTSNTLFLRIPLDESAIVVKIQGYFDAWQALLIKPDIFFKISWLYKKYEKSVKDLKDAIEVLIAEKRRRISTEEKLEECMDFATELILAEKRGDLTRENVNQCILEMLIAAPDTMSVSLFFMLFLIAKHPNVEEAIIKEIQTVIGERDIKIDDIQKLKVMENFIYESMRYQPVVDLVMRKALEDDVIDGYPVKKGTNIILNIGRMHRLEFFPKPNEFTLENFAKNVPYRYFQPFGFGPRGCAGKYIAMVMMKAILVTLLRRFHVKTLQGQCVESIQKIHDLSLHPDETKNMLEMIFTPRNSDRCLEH
The series can be described thus: Inhibition of human placental aromatase Cytochrome P450 19A1; none.

Series [3] concerns the target T1, Cholesterol side-chain cleavage enzyme, mitochondrial. The series can be described thus: Inhibition of bovine cholesterol side-chain cleavage desmolase, cytochrome P450 11A1; none. The conditions noted are these: cattle. The essentials: as §2
Series [4] shares this target. The series is described as §1. Conditions: cattle; call rule not given here. Put shortly: as §2

As a reminder, the Inhibition is the share of the control response that was lost under treatment. Regarding `CCC1(c2ccc(O)c(N)c2)CCC(=O)NC1=O` (stereo not drawn), the figures for the Inhibition in series [1] and in series [2] were 35% and “Not Active”, respectively.
Regarding `CCC1(c2ccc(O)c([N+](=O)[O-])c2)CCC(=O)NC1=O` (stereo not drawn), the Inhibition result in series [2] and in series [3] was “Not Active” throughout.
Take `CCC1(c2ccccc2)CCC(=O)NC1=O` (stereo not drawn) [GLUTETHIMIDE]: the Inhibition entry in series [2] and in series [3] was “Not Active” throughout.
`CCC1(c2ccc(O)cc2)CCC(=O)NC1=O` (stereo not drawn) [P-HYDROXYGLUTETHIMIDE]: the Inhibition result in series [2] and in series [3] was “Not Active” throughout.
As for `CCC1(c2ccc(N)c(O)c2)CCC(=O)NC1=O` (stereo not drawn), the Inhibition result in series [2] and in series [3] was “Not Active” in each case.
For `CCC1(c2cccc(N)c2)CCC(=O)NC1=O` (stereo not drawn), the Inhibition in series [4] was determined as 13%.
Consider `CCC1(c2ccc(N)cc2)CCC(=O)N(N)C1=O` (stereo not drawn), for which the Inhibition in series [1] is recorded as 50%.
On to `CCC1(c2ccc(NC(C)=O)cc2)CCC(=O)NC1=O` (stereo not drawn), for which the Inhibition entry in series [2] and in series [3] was “Not Active” throughout.
`CCC1(c2ccc(N)cc2)CCC(=O)NC1=O` (stereo not drawn) [AMINOGLUTETHIMIDE] showed an Inhibition in series [1] of 85%.
In the case of `CCC1(c2ccc(NC=O)cc2)CCC(=O)NC1=O` (stereo not drawn), the Inhibition in series [1] is 12%.
Same read-out and setting: in the case of `CCC1(c2ccc([N+](=O)[O-])cc2)CCC(=O)NC1=O` (stereo not drawn) [4-NITROGLUTETHIMIDE] it was 20%; in that of `CCC1(c2ccc(N)cc2)CC(N)C(=O)NC1=O` (stereo not drawn), 45%.
